Experimental data published in ChEMBL document CHEMBL1122071, “Avermectin acyl derivatives with anthelmintic activity” (1982).

Assays:
Format in all cases: functional
[1] = system: Trichostrongylus colubriformis; experiment: Minimal dose necessary to eliminate > 83% of Trichostrongylus colubriformis infection in gerbils
[2] = system: Oesophagostomum columbianum; experiment: Anthelmintic efficacy against Oseophagostomum columbianum (Oe. c) in sheep at dose of 0.1 mg/kg administered subcutaneously; conditions: route subcutaneous
In short: (§1)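 Experimentally infected lambs carrying mixed nematode species each received 0.1 mg/kg by subcutaneous injection, one sheep per treatment. An untreated infected group of 6 lambs served as comparison, with worm burdens given as the geometric mean number of worms per lamb. Efficacy was scored for each parasite species.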

Cooperia curticei [3] = experiment: Anthelmintic efficacy against immature (EL4) Cooperia curticei. in sheep at dose of 0.1 mg/kg administered subcutaneously; conditions: route subcutaneous
[4] = system: Trichostrongylus colubriformis; experiment: Anthelmintic efficacy against Trichostrongylus colubriformis (T.c) in sheep at dose of 0.1 mg/kg administered subcutaneously; conditions: route subcutaneous; in short: as §1
Cooperia curticei [5] = experiment: Anthelmintic efficacy against adult Cooperia curticei. in sheep at dose of 0.1 mg/kg administered subcutaneously; conditions: route subcutaneous
Haemonchus contortus = experiment: Anthelmintic efficacy against adult Haemonchus contortus (H.c) in sheep at dose of 0.1 mg/kg administered subcutaneously; conditions: route subcutaneous; in short: as §1
Trichostrongylus axei = experiment: Anthelmintic efficacy against Trichostrongylus axei (T.a) in sheep at dose of 0.1 mg/kg administered subcutaneously; 60-89; conditions: route subcutaneous; in short: as §1

Structure (SMILES): CC[C@H](C)[C@H]1O[C@]2(C=C[C@@H]1C)C[C@@H]1C[C@@H](C/C=C(\C)[C@@H](O[C@H]3C[C@@H](OC)[C@@H](O[C@H]4C[C@@H](OC)[C@@H](OC(=O)CCC(=O)O)[C@H](C)O4)[C@H](C)O3)[C@@H](C)/C=C/C=C3\CO[C@@H]4[C@H](O)C(C)=C[C@@H](C(=O)O1)[C@]34O)O2
- Dose [1]: 0.03 mg/kg
- Efficacy [2]: >90%
- Efficacy (Cooperia curticei [3]): >90%
- Efficacy [4]: >90%
- Efficacy (Cooperia curticei [5]): >90%
- Efficacy (Haemonchus contortus): >90%
- Efficacy (Trichostrongylus axei): 60%
